Structures are written as SMILES. Calls of active or inactive are those of the source. The calls are words filed in the database; no cut-off is given here.

Data set [1] relates to U-87 MG. Kind of data set: (§1) Cytotoxicity against U-87 MG glioblastomas using MTT colorimetric assay; NE is no effect at 1x 10 E-5. Particulars: u-87mg atcc. The format is functional, cell-based, Homo sapiens. Put shortly:
(§2)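 Human tumour lines from ATCC were grown at 37 °C in sealed dishes in MEM with 5% FCS. Cells were seeded at 40000 cells/mL in 96-well plates and left 24 h to plate. Each drug was then tested at six concentrations from 10^-5 to 10^-9 M. Growth was read by colorimetric MTT assay.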

For data set [2], the system named is A 172. Kind of data set: (§3) Cytotoxicity against A-172 glioblastomas using MTT colorimetric assay; NE is no effect at 1x 10 E-5. In kind it is functional, cell-based, Homo sapiens. Put shortly: as §2
Data set [3] relates to MCF7. Kind of data set: (§4) Cytotoxicity against Breast cancer cell line MCF-7 using MTT colorimetric assay; NE is no effect at 1x 10 E-5. The format is functional, cell-based, Homo sapiens. Put shortly:
as §2

Data set [4] relates to U373 MG. Kind of data set: (§5) Cytotoxicity against U-373 MG glioblastomas using MTT colorimetric assay; NE is no effect at 1x 10 E-5. The format is functional, cell-based, Homo sapiens. Particulars: u-373mg atcc. Put shortly:
as §2

The subject of data set [5] is HCT-15. The experiment in a line: Cytotoxicity against HCT-15 colon cell line using MTT colorimetric assay a; NE is no effect at 1x 10 E-5. The format is functional, cell-based, Homo sapiens. Put shortly:
as §2

The nature of data set [6]: Evaluated in vivo for maximum tolerated dose and found to be nontoxic. The format is ADME, organism-based.
The subject of data set [7] is T-24. The experiment in a line: (§6) Cytotoxicity against T24 bladder cell lines using MTT colorimetric assay; NE is no effect at 1x 10 E-5. The format is functional, cell-based, Homo sapiens. The essentials: as §2
Data set [8] relates to LoVo. The experiment in a line: (§7) Cytotoxicity against LoVo colon cell line using MTT colorimetric assay; NE is no effect at 1x 10 E-5. The format is functional, cell-based, Homo sapiens. Put shortly: as §2
Data set [9] deals with A-427. Kind of data set: (§8) Cytotoxicity against A-427 nonsmall lung cell line using MTT colorimetric assay; NE is no effect at 1x 10 E-5. The format is functional, cell-based, Homo sapiens. Put shortly: as §2
Data set [10] relates to T47D. The experiment in a line: Cytotoxicity against Breast cancer cell line T-47D using MTT colorimetric assay at 1x 10 E-5; NE is no effect at 1x 10 E-5. In kind it is functional, cell-based, Homo sapiens. The essentials:
as §2

In data set [11] the test system is J82. Kind of data set: (§9) Cytotoxicity against J82 bladder cell lines using MTT colorimetric assay; NE is no effect at 1x 10 E-5. In kind it is functional, cell-based, Homo sapiens. Put shortly: as §2
Data set [12] relates to A549. The experiment in a line: (§10) Cytotoxicity against A549 nonsmall lung cell line using MTT colorimetric assay; NE is no effect at 1x 10 E-5. The format is functional, cell-based, Homo sapiens. The essentials:
as §2

Data set [13] concerns PC-3. The experiment in a line: (§11) Cytotoxicity against prostate cell line PC-3 using MTT colorimetric assay; NE is no effect at 1x 10 E-5. The format is functional, cell-based, Homo sapiens. The essentials:
as §2

Data set [14] has as its system A-427. The experiment in a line: Cytotoxicity against A-427 nonsmall lung cell line using MTT colorimetric assay. In kind it is functional, cell-based. Particulars: Homo sapiens. Put shortly:
as §2

Data set [15] has as its system A 172. Kind of data set: Cytotoxicity against A-172 glioblastomas using MTT colorimetric assay. In kind it is functional, cell-based. Particulars: Homo sapiens. The essentials: as §2
Data set [16] relates to MCF7. Kind of data set: Cytotoxicity against Breast cancer cell line MCF-7 using MTT colorimetric assay. Particulars: Homo sapiens. The format is functional, cell-based. Put shortly:
as §2

In data set [17] the test system is A549. Kind of data set: Cytotoxicity against A549 nonsmall lung cell line using MTT colorimetric assay. In kind it is functional, cell-based. Particulars: Homo sapiens. The essentials:
as §2

For data set [18], the system named is U373 MG. The experiment in a line: Cytotoxicity against U-373 MG glioblastomas using MTT colorimetric assay. In kind it is functional, cell-based, U-373MG ATCC. Particulars: Homo sapiens. Put shortly:
as §2

In data set [19] the test system is PC-3. The experiment in a line: Cytotoxicity against prostate cell line PC-3 using MTT colorimetric assay. The format is functional, cell-based. Particulars: Homo sapiens. Put shortly: as §2
For data set [20], the system named is LoVo. The experiment in a line: Cytotoxicity measured on LoVo colon cell line using MTT colorimetric assay. The format is functional, cell-based. Particulars: Homo sapiens. The essentials:
as §2

Data set [21] concerns J82. The experiment in a line: Cytotoxicity against J82 bladder cell lines using MTT colorimetric assay. The format is functional, cell-based. Particulars: Homo sapiens. Put shortly:
as §2

Data set [22] relates to T47D. Kind of data set: Cytotoxicity against Breast cancer cell line T-47D using MTT colorimetric assay at 1x 10 E-5. The format is functional, cell-based. Particulars: Homo sapiens. Put shortly: as §2
The test system of data set [23] is U-87 MG. Kind of data set: Cytotoxicity against U-87 MG glioblastomas using MTT colorimetric assay. The format is functional, cell-based, U-87MG ATCC. Particulars: Homo sapiens. The essentials: as §2
Data set [24] relates to HCT-15. Kind of data set: Cytotoxicity against HCT-15 colon cell line using MTT colorimetric assay. The format is functional, cell-based. Particulars: Homo sapiens. Put shortly: as §2
Data set [25] relates to T-24. The experiment in a line: Cytotoxicity against T24 bladder cell lines using MTT colorimetric assay. In kind it is functional, cell-based. Particulars: Homo sapiens. The essentials: as §2
Data set [26] has as its system MCF7. The data set is described as §4. In kind it is functional, cell-based. Particulars: Homo sapiens. The essentials: as §2
Data set [27] deals with HCT-15. The experiment in a line: Cytotoxicity against HCT-15 colon cell line using MTT colorimetric assay; NE is no effect at 1x 10 E-5. The format is functional, cell-based. Particulars: Homo sapiens. The essentials: as §2
Data set [28] relates to LoVo. The description is as §7. In kind it is functional, cell-based. Particulars: Homo sapiens. Put shortly: as §2
In data set [29] the test system is U-87 MG. The data set is described as §1. The format is functional, cell-based. Particulars: Homo sapiens; U-87MG ATCC. The essentials: as §2
Data set [30] deals with T-24. Described as §6. The format is functional, cell-based. Particulars: Homo sapiens. Put shortly: as §2
In data set [31] the test system is J82. Described as §9. In kind it is functional, cell-based. Particulars: Homo sapiens. Put shortly: as §2
In data set [32] the test system is A-427. Described as §8. The format is functional, cell-based. Particulars: Homo sapiens. Put shortly: as §2
Data set [33] concerns A549. The description is as §10. In kind it is functional, cell-based. Particulars: Homo sapiens. Put shortly: as §2
For data set [34], the system named is PC-3. The data set is described as §11. In kind it is functional, cell-based. Particulars: Homo sapiens. The essentials: as §2
In data set [35] the test system is A 172. The data set is described as §3. In kind it is functional, cell-based. Particulars: Homo sapiens. The essentials:
as §2

For data set [36], the system named is U373 MG. The description is as §5. In kind it is functional, cell-based. Particulars: Homo sapiens; U-373MG ATCC. Put shortly:
as §2

Data set [37] deals with T47D. Kind of data set: Cytotoxicity against Breast cancer cell line T-47D using MTT colorimetric assay; NE is no effect at 1x 10 E-5. The format is functional, cell-based. Particulars: Homo sapiens. The essentials: as §2
Data set [38] concerns Mus musculus. The experiment in a line: Evaluated in vivo for maximum tolerated dose (MTD/4) using MXT mouse mammary adenocarcinoma model.
Data set [39] concerns Mus musculus. Kind of data set: Evaluated in vivo for maximum tolerated dose (MTD/2) with Doxorubicin (DOX) using MXT mouse mammary adenocarcinoma model. In kind it is functional. Put shortly: (§12)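 MXT-HS hormone-sensitive mammary adenocarcinoma maintained by monthly s.c. transplantation in 6-week-old female B6D2F1 mice. Doses are set as fractions of the MTD. Drugs given i.p.; ETO and DOX 9 times, the quinolone 20 times. Nine mice per group. Tumor area (mm2) is the product of the two largest perpendicular caliper diameters, measured weekly. Mean ± SEM; Mann-Whitney test.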

Data set [40] has as its system Mus musculus. Kind of data set: Evaluated in vivo for maximum tolerated dose (MTD/4) with Doxorubicin (DOX) using MXT mouse mammary adenocarcinoma model. In kind it is functional. The essentials: as §12
The subject of data set [41] is T47D. The experiment in a line: Cytotoxicity against Breast cancer cell line T-47D using MTT colorimetric assay. The format is functional, cell-based. Particulars: Homo sapiens. Put shortly:
as §2

Data set [42] relates to MCF7. Kind of data set: Cytotoxicity against Breast cancer cell line MCF-7 using MTT colorimetric assay at 1x 10 E-5. The format is functional, cell-based. Particulars: Homo sapiens. The essentials:
as §2

Consider `COc1ccc(-c2cc3c(OC)cc(OC)cc3n(CCC(=O)O)c2=O)cc1`, for which the IC50 entry with U-87 MG [1], in the data set on A 172 [2], with MCF7 [3], in the data set with U373 MG [4], with HCT-15 [5] and in the data set on T-24 [7] was “No effect” each time. In addition, the concentration for half-maximal inhibition (IC50) result with LoVo [8], with A-427 [9], with T47D [10], with J82 [11], in the data set on A549 [12] and in the data set with PC-3 [13] was “No effect” each time. This compound came in with a maximal tolerated dose (MTD) in data set [6] of 160 mg/kg.

For the compound `COc1ccc(-c2cc3c(OC)ccc(OC)c3nc2O)cc1`, the half-inhibitory concentration (IC50) in the data set with A-427 [14], in the data set on A 172 [15], in the data set on MCF7 [16], in the data set on A549 [17], in the data set with U373 MG [18] and in the data set with PC-3 [19] was above 10 µM in each case. The 50% inhibitory concentration (IC50) with LoVo [20], in the data set on J82 [21], with T47D [22], with U-87 MG [23], in the data set with HCT-15 [24] and with T-24 [25] was above 10 µM throughout. This compound also returned an MTD in data set [6] of 160 mg/kg.

Take `COc1ccc(-c2cc3c(OC)cc(OC)cc3nc2S)cc1`: the Cytotoxicity entry in the data set on MCF7 [26], with HCT-15 [27], in the data set with LoVo [28], in the data set on U-87 MG [29], in the data set on T-24 [30] and in the data set on J82 [31] was “inactive” in each case. The Cytotoxicity entry in the data set on A-427 [32], in the data set with A549 [33], with PC-3 [34], in the data set on A 172 [35], with U373 MG [36] and in the data set with T47D [37] was “inactive” each time. This compound showed a maximal tolerated dose (MTD) in data set [6] of 160 mg/kg.

For `COc1ccc(-c2cc3c(OC)cc(OC)cc3n(CCc3nnn[nH]3)c2=O)cc1`, the 50% inhibitory concentration (IC50) with A-427 [14], with A 172 [15], in the data set on MCF7 [16], in the data set with A549 [17], in the data set on U373 MG [18] and in the data set with PC-3 [19] was above 10 µM throughout. The IC50 with LoVo [20], in the data set with J82 [21], with T47D [41], in the data set with U-87 MG [23], in the data set with HCT-15 [24] and with T-24 [25] was above 10 µM each time. This compound showed an MTD/8 in the data set on Mus musculus [38] of 20 mg/kg. In addition, the MTD in data set [6] is 160 mg/kg. In the data set on Mus musculus [39], this compound showed an MTD/2 of 80 mg/kg. The compound further registered an MTD/4 with Mus musculus [40] of 40 mg/kg.

With `CCN(CC)C(=O)Cn1c(=O)c(-c2ccc(OC)cc2)cc2c(OC)cc(OC)cc21`, the concentration for half-maximal inhibition (IC50) with A-427 [14], in the data set on A 172 [15], with MCF7 [42], in the data set on A549 [17], in the data set on U373 MG [18] and in the data set with PC-3 [19] was above 10 µM in each case. For the same compound, the IC50 in the data set with LoVo [20], in the data set on J82 [21], with T47D [41], with U-87 MG [23], in the data set on HCT-15 [24] and in the data set with T-24 [25] was above 10 µM each time. Also, the MTD in [6] amounted to 160 mg/kg.

Consider `COc1cccc2cc(-c3ccccc3)c(O)nc12`, for which the IC50 with A-427 [14], with A 172 [15], with MCF7 [16], in the data set with A549 [17], in the data set on U373 MG [18] and with PC-3 [19] was above 10 µM throughout. In addition, the IC50 in the data set on LoVo [20], with J82 [21], in the data set on T47D [41], with U-87 MG [23], in the data set with HCT-15 [24] and in the data set with T-24 [25] was above 10 µM each time. In [6], the maximal tolerated dose (MTD) is 160 mg/kg.
